In brackets after ≈: the same amount, converted by molar mass. Activity calls are given as the source filed them.

As usually defined, the solubility is the dissolved amount per volume that the medium holds. One may read the AUC(0-inf) as the area under the concentration-time curve extrapolated to infinity. The term GI50 denotes the concentration at which growth is held to half of that of the control. One may read the CC50 as the concentration giving 50% cytotoxicity. As usually defined, the EC50 is the concentration at which the effect is half-maximal. As usually defined, the Tmax is the time from dosing to the highest level.

The nature of data set [1]: Solubility in DMA. The class given is physicochemical.
Data set [2] deals with RAW264.7. The data set is described as follows: Reduction in LPS/INFgamma-induced iNOS protein expression in mouse RAW264.7 cells incubated for 20 hrs by Western blotting. The class given is functional, cell-based. Summed up:
(§1)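 LPS/IFNγ-stimulated RAW264.7 cells treated with compound for 20 h. iNOS, COX-2 and GAPDH detected by Western blot; representative of at least three independent experiments.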

The subject of data set [3] is A549. In words: Down regulation of cyclin A2 expression in human A549 cells incubated for 24 hrs by Western blotting. The class given is functional, cell-based. On the technique in general: A western blot detects proteins with antibodies after separation by electrophoresis.
Data set [4] relates to Mus musculus. In words: Toxicity in human A549 cells xenografted Nu-Foxn1'nu mouse assessed as incidence of overt toxicity at 10 mg/kg, po administered once daily on day 1 to 10, day 15 to 19 and day 22 to 26. The class given is organism-based. Also on record: dose 10 mg/kg, route oral. Particulars: in vivo. The procedure, abridged:
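Four-week-old male nude mice given 10 million A549 cells subcutaneously in the right flank. At ~60 mm³, randomised to vehicle (25% DMA + 75% PEG400) or oral gavage once daily (n = 8). Mice monitored for overt adverse signs, with body weight tracked.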
For orientation: Xenograft models place foreign cells or tissue in a host animal.

Data set [5] can be described thus: AUC (0 to infinity) in Sprague-Dawley rat at 3 mg/kg, po by HPLC-MS method. Also on record: dose 3 mg/kg, route oral, time infinity. It counts as ADME, organism-based. The settings on record: plasma. Summed up: (§2)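 Male rats (330−380 g, 9−10 weeks old), jugular vein cannulated 1 day before dosing, fasted; 3 mg/kg iv or oral in DMA/PEG400 (30/70, v/v), n = 3. Blood (150 μL) drawn at 0, 2, 5 (iv only), 15, 30 min and 1, 2, 4, 6, 8, 12, 24 h, kept on ice; plasma analysed by HPLC-MS; noncompartmental analysis.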

Data set [6] concerns NUGC-3. In words: Growth inhibition of human NUGC3 cells. The class given is functional. The procedure, abridged: (§3)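 Cells seeded per well: NUGC-3 4500, HONE-1 6000, MCF-7 6500, NCI-H460 2500, HepG2 10000, A549 5000; A549 grown in RPMI 1640 with 2 g/L NaHCO₃, 2 mM L-glutamine and 10% FBS. GI₅₀ = concentration giving 50% growth inhibition, mean of at least three experiments each in duplicate. Paclitaxel served as positive control.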

Data set [7] deals with Murine hepatitis virus. The data set is described as follows: Antiviral activity against Murine hepatitis virus JHM infected in mouse DBT cells assessed as reduction in N-protein expression at 0.05 to 0.5 uM pre-treated 1 hr before virus infection and measured 24 hrs post infection by immunofluorescent assay. The class given is functional, organism-based. The procedure, abridged:
(§4)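 DBT cells (2.8 × 10⁵/well) seeded the day before infection in DMEM with 2% FBS. Compound added 1 h before MHV-JHM at MOI 0.005 (virus grown in BNL CL.2 cells). Cytopathic effect viewed by phase contrast and N protein by immunofluorescence at 24 hpi.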

The test system of data set [8] is Mus musculus. In words: Toxicity in Nu-Foxn1'nu mouse assessed as effect on motor coordination at 5 mg/kg, po administered once daily on day 1 to 10, day 15 to 19 and day 22 to 26 measured during day 58 to 61 post dose by rotarod test. It counts as organism-based. Also on record: dose 5 mg/kg, route oral. Particulars: in vivo. The procedure, abridged:
(§5)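 Male nude mice already used in the A549 xenograft study (oral dosing, vehicle 25% DMA + 75% PEG400). Groups: vehicle (n = 8), 5 mg/kg (n = 7), 10 mg/kg (n = 8), plus untreated nontumor mice (n = 5). Rota-rod training on day 58, testing on days 59–61, rod accelerating 2 to 30 rpm over 300 s. Read-out was latency to fall, 300 s cutoff.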
For orientation: The rotarod test checks motor coordination on a turning rod.

In data set [9] the test system is Murine hepatitis virus. In words: Antiviral activity against Murine hepatitis virus JHM infected in mouse DBT cells assessed as reduction in virus-induced cytopathic effect at 0.05 to 0.5 uM pre-treated 1 hr before virus infection and measured 24 hrs post infection by phase contrast microscopy. It counts as functional, organism-based. The procedure, abridged: as §4

For data set [10], the system named is NCI-H460. The data set is described as follows: Down regulation of cyclin A2 expression in human NCI-H460 cells incubated for 24 hrs by Western blotting. The class given is functional, cell-based.
Data set [11] is described as follows: Cytotoxicity against mouse RAW264.7 cells. It counts as cell-based. Summed up: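 RAW264.7 cells stimulated with LPS/IFNγ and compound-treated in parallel with the NO assay; CC50 taken as concentration giving 50% inhibition of cell growth. Mean of at least three experiments, each in duplicate.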
Data set [12] relates to Transmissible gastroenteritis virus. The data set is described as follows: Antiviral activity against Transmissible gastroenteritis virus infected in ST cells pre-treated 2 hrs before virus infection measured 6 hrs post virus infection by immunofluorescent assay. It counts as functional, organism-based. The settings on record: Alphacoronavirus 1, ST. Summed up:
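ST cells, with or without 2 h compound pretreatment (10 concentrations), infected with TGEV at MOI 10. Immunofluorescence with anti-spike and anti-nucleocapsid antibodies at 6 hpi. EC50 from dose–response curves, mean of at least three experiments, each in duplicate.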

For data set [13], the system named is A549. In words: Antitumor activity against human A549 cells xenografted in Nu-Foxn1'nu mouse assessed as reduction in tumor volume at 10 mg/kg, po administered once daily on day 1 to 10, day 15 to 19 and day 22 to 26. Also on record: scale not given: the % may be the effect or the level left. The class given is functional. The procedure, abridged: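 Four-week-old male nude mice received 10 million A549 cells sc in the right flank. At ~60 mm³ tumours, mice were randomised (n = 8) and dosed by oral gavage in 25% DMA + 75% PEG400. Volume = a×b²/2. T/C (%) computed from day 1 and day 60 volumes versus vehicle.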

For data set [14], the system named is A549. The data set is described as follows: Growth inhibition of human A549 cells. It counts as functional. Summed up:
as §3

For data set [15], the system named is NCI-H460. In words: Induction of c-Jun protein accumulation in human NCI-H460 cells incubated for 24 hrs by Western blotting. It counts as functional, cell-based.
Data set [16] is described as follows: Tmax in Sprague-Dawley rat at 3 mg/kg, po by HPLC-MS method. Particulars: in vivo. Also noted: dose 3 mg/kg, route oral. It counts as ADME, organism-based. Summed up:
(§6)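 Male rats (330−380 g, 9−10 weeks), jugular vein cannula implanted 1 day before, fasted. 3 mg/kg given iv or orally (n = 3) in DMA/PEG400 30/70 v/v. Blood (150 μL) drawn at 0, 2, 5 (iv only), 15, 30 min and 1, 2, 4, 6, 8, 12, 24 h; plasma analysed by HPLC-MS; noncompartmental analysis.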

A short description of data set [17]: Apparent elimination half life in Sprague-Dawley rat at 3 mg/kg, po by HPLC-MS method. Also noted: dose 3 mg/kg, route oral. The settings on record: in vivo, read-out: betat1/2(app) (converted). The class given is ADME, organism-based. Summed up:
as §6

Data set [18] relates to Transmissible gastroenteritis virus. In words: Antiviral activity against Transmissible gastroenteritis virus infected in ST cells assessed as reduction in N-protein expression pre-treated before virus infection measured 16 hrs post virus infection by Western blotting. The class given is functional, organism-based. The procedure, abridged: (§7)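 ST cells pretreated with compound, then infected with TGEV. Western blot for nucleocapsid (N) protein, caspase 3 (cleavage of procaspase 3) and GAPDH at 16 hpi. Representative of at least three independent experiments.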

A short description of data set [19]: AUC (0 to infinity) in Sprague-Dawley rat at 3 mg/kg, iv by HPLC-MS method. It counts as ADME, organism-based. The settings on record: plasma. Also noted: time infinity, dose 3 mg/kg, route intravenous. Summed up: as §2
Data set [20] concerns Mus musculus. The data set is described as follows: Toxicity in Nu-Foxn1'nu mouse assessed as effect on motor coordination at 10 mg/kg, po administered once daily on day 1 to 10, day 15 to 19 and day 22 to 26 measured during day 58 to 61 post dose by rotarod test. It counts as organism-based. Also noted: dose 10 mg/kg, route oral. The settings on record: in vivo. Summed up: as §5

Data set [21] relates to RAW264.7. In words: Reduction in LPS/INFgamma-induced COX2 protein expression in mouse RAW264.7 cells incubated for 20 hrs by Western blotting. The class given is functional, cell-based. The procedure, abridged:
as §1

Data set [22] has as its system Transmissible gastroenteritis virus. In words: Antiviral activity against Transmissible gastroenteritis virus infected in ST cells assessed as reduction in caspase-3 activation pre-treated before virus infection measured 16 hrs post virus infection by Western blotting. It counts as functional, organism-based. Summed up:
as §7

For data set [23], the system named is MCF7. In words: Growth inhibition of human MCF7 cells. It counts as functional. Summed up:
as §3

Data set [24] is described as follows: Solubility in DMSO. It counts as physicochemical. Summed up:
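Compound dissolved in DMSO with sonication; maximal volume before precipitation measured and used to calculate saturation solubility.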

Turning to `CCN1Cc2c(c3ccc(OC)cc3c3cc(OC)c(OC)cc23)C(O)C1` (centres undefined), the solubility result in data set [1] was “soluble”; in data set [24], 60.5 mM (≈ 22.2 mg/mL). Also, the result in [2], in [3], in data set [7], in [9], in [10] and in data set [15] was Active. Besides, the result in data set [18], in [21] and in [22] was Active. Further, the Activity result in data set [4] is “Non-toxic”; in data set [8] it was “Non-toxic”; in [13], 61%; in data set [20], “Non-toxic”. In addition, the AUC(0-inf) was found to be 646 ng·h/mL in data set [5] and 999 ng·h/mL in [19]. For the same molecule, the GI50 in data set [6] was found to be 30 nM; in [14], 20 nM; in [23], 40 nM. The molecule also yielded a CC50 in [11] of 240 nM. Besides, in data set [12], the EC50 is 40 nM. In addition, in data set [16], the Tmax stood at 0.3 h. Further, in [17], the half-life is 11.8 h.

Values taken from ChEMBL document CHEMBL2177013, “Synthesis and biological evaluation of tylophorine-derived dibenzoquinolines as orally active agents: exploration of the role of tylophorine e ring on biological activity” (J Med Chem, 2012).
